# Experimental data: publication PMC3139720 (Proteins, 2011)
# Residue numbers refer to the chain shown, from its start. In names and notes the source's numbering stands. Several values for one entry are separate records, joined by “and”; a condition that tells them apart may be missing. Equal values may be shown once. Read-outs that look alike come from different tables or passages of the source. Marks after values point to notes of the source that are not given here.
# B1: RBP.L61C: E. coli ribose-binding protein variant engineered to contain a single, buried cysteine (L61C), C-terminal … tag (protein, UniProt P02925 26-296, looked up, variant L61C)
# Ribose import binding protein …: KDTIALVVSTLNNPFFVSLKDGAQKEADKLGYNLVVLDSQNNPAKELANVQDLTVRGTKICLINPTDSDAVGNAVKMANQANIPVITLDRQATKGEVVSHIASDNVLGGKIAGDYIAKKAGEGAKVIELQGIAGTSAARERGEGFQQAVAAHKFNVLASQPADFDRIKGLNVMQNLLTAHPDVQAVFAQNDEMALGALRALQTAGKSDVMVVGFDGTPDGEKAVNDGKLAATIAQLPDQIGAKGVETADKVLKGEKVQAKYPVDLKLVVKQ
# modifications: C-terminal … tag
# B2: RBP.A188C: E. coli ribose-binding protein variant engineered to contain a single, buried cysteine (A188C), C-terminal … tag (protein, UniProt P02925 26-296, looked up, variant A188C)
# Ribose import binding protein …: B1 Ribose import binding protein … with C61L, A188C
# modifications: C-terminal … tag
# Key:
# [1] = Practical properties of thiol-reactive probes; type: physicochemical; details: data not shown
# physchem = details: apparent pKa of L-GSH
# [2] = reaction of ABD with L-GSH; for Ea/R: Arrhenius fit
# [3] = fQCR: ABD labeling of a single buried cysteine over a temperature gradient; type: physicochemical
# Procedure, shortened: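 Purified single-buried-cysteine variant at 5-10 μM in 25 mM potassium phosphate, 100 mM KCl, pH 7, with TCEP. Final ABD at least 10-fold over protein. Parallel reactions run across a gradient thermocycler and quenched after fixed Δt by rapid cooling or acid. Fluorescence relative to RFUmax (400-2000 μM ABD) gives fractional labeling. Probe-concentration slices test EX2. ΔCp fixed at 3.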
# [4] = Thermal unfolding monitored by circular dichroism at 222 nm; type: physicochemical; details: pH 7, CD signal at 222 nm, fit of Eq. 1
# Procedure, shortened: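 His-tagged variants, Ni-affinity purified and buffer-exchanged. Protein at 3 μM in 25 mM potassium phosphate, 100 mM KCl, pH 7. CD signal at 222 nm recorded as a function of temperature. Apparent Tm obtained by fitting Eq. 1.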
# [5] = fQCR ligand binding: RBP.A188C in absence and presence of D-ribose; details: for Δ^apoGU: absence of ligand; for Tm / ΔHm: free energy profile; for Kd: ligand ribose, from ΔΔGU (Eq. 17)
# Procedure, shortened: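 RBP.A188C at 5 μM with 400 μM ABD and 50 μM TCEP (final) in 25 mM potassium phosphate, 100 mM KCl, pH 7, without or with 20 μM ligand. Samples incubated 10 min across a gradient thermocycler, then fluorescence read at 30°C (ex 405, em 465 nm). Fractional labeling converted to free-energy profiles. KD derived versus temperature and free ligand concentration via Eq. 17.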
# [6] = Δt 300 s, [ABD] 500 μM, PHERAstar FS microplate reader (Fig. 7)
# [7] = absence of ribose (Fig. 6B inset)
# [8] = presence of 20 μM ribose (Fig. 6B inset)
molecule,measurement,setting,value
"CCN(CC)c1ccc2c(C)c(-c3ccc(N4C(=O)C=CC4=O)cc3)c(=O)oc2c1 [CPM, N-[4-(7-diethylamino-4-methyl-3-coumarinyl)phenyl]maleimide]",solubility,[1],limited
same,spontaneous hydrolysis,[1],high rate of spontaneous hydrolysis that is strongly temperature dependent
"N[C@@H](CCC(=O)N[C@@H](CS)C(=O)NCC(=O)O)C(=O)O [L-GSH, reduced glutathione]",pKa,physchem,8.03 ± 0.01
"NS(=O)(=O)c1ccc(F)c2nonc12 [ABD, 4-(aminosulfonyl)-7-fluoro-2,1,3-benzoxadiazole]","lnA, average value and standard error",[2]; over pH 6-8.5,27.3 ± 0.3
same,Ea/R,[2]; pH 6 (by order of symbols),-9300 ± 200 K
same,Ea/R,[2]; pH 7 (by order of symbols),-8300 ± 200 K
same,Ea/R,[2]; pH 8 (by order of symbols),-7800 ± 200 K
same,Ea/R,[2]; pH 8.5 (by order of symbols),-7400 ± 200 K
B1,Tm,"[3]; summary line, quantified graphically",53 ± 1 ^c °C
same,~kclose at Tm,"[3]; Δt 300 s, [ABD] 100 μM",< 2 × 10^-2 ^e s^-1
same,~kclose at Tm,"[3]; Δt 300 s, [ABD] 200 μM",< 2 × 10^-2 ^e s^-1
same,~kclose at Tm,"[3]; Δt 300 s, [ABD] 400 μM",< 2 × 10^-2 ^e s^-1
same,Tm,"[3]; Δt 300 s, [ABD] 400 μM, quantified graphically (non-EX2)",53 ± 1 ^c °C
same,~kclose at Tm,"[3]; Δt 300 s, [ABD] 600 μM",< 2 × 10^-2 ^e s^-1
same,Tm,"[3]; Δt 300 s, [ABD] 600 μM, quantified graphically (non-EX2)",53 ± 1 ^c °C
same,~kclose at Tm,"[3]; Δt 300 s, [ABD] 800 μM",< 2 × 10^-2 ^e s^-1
same,Tm,"[3]; Δt 300 s, [ABD] 800 μM, quantified graphically (non-EX2)",53 ± 1 ^c °C
same,~kclose at Tm,"[3]; Δt 300 s, [ABD] 1200 μM",< 2 × 10^-2 ^e s^-1
same,Tm,"[3]; Δt 300 s, [ABD] 1200 μM, quantified graphically (non-EX2)",53 ± 1 ^c °C
same,apparent Tm,[4],53 ± 1 °C
B2,Ea/R,[3]; average value,-8140 ^a K
same,Tm,"[3]; Δt 300 s, [ABD] 200 μM",56 ± 1 °C
same,Ea/R,"[3]; Δt 300 s, [ABD] 200 μM, pH 7",-8163 ± 6 K
same,Ea/R,"[3]; Δt 300 s, [ABD] 400 μM, pH 7",-8110 ± 14 K
same,Tm,[3]; [6],56 ± 1 ^f °C
same,ΔHm,[3]; [6],123 ± 16 ^f kcal/mol and 112 ± 5 ^f kcal/mol
same,ΔHm,"[3]; Δt 300 s, [ABD] 800 μM, ΔCp fixed at 3",121 ± 4 kcal/mol
same,~kclose at Tm,"[3]; Δt 300 s, [ABD] 1600 μM",~0.04 s⁻¹
same,ΔHm,"[3]; Δt 300 s, [ABD] 1600 μM, ΔCp fixed at 3",117 ± 8 kcal/mol
same,Tm,"[3]; Δt 600 s, [ABD] 200 μM",56 ± 1 °C
same,Tm,"[3]; Δt 600 s, [ABD] 400 μM",56 ± 1 °C
same,ΔHm,"[3]; Δt 600 s, [ABD] 800 μM, ΔCp fixed at 3",128 ± 3 kcal/mol
same,Tm,"[3]; Δt 600 s, [ABD] 1200 μM",58 ± 1 °C
same,~kclose at Tm,"[3]; Δt 600 s, [ABD] 1200 μM",~0.04 s⁻¹
same,ΔHm,"[3]; Δt 600 s, [ABD] 1200 μM, ΔCp fixed at 3",125 ± 5 kcal/mol
same,Tm,"[3]; Δt 600 s, [ABD] 1600 μM",58 ± 1 °C
same,~kclose at Tm,"[3]; Δt 600 s, [ABD] 1600 μM",~0.04 s⁻¹
same,ΔHm,"[3]; Δt 600 s, [ABD] 1600 μM, ΔCp fixed at 3",121 ± 4 kcal/mol
same,apparent Tm,[4],56 ± 1 °C
same,Δ^apoGU,[5]; 46 °C,3.7 kcal/mol
same,Δ^apoGU,[5]; 48 °C,3.0 kcal/mol
same,Δ^apoGU,[5]; 50 °C,2.3 kcal/mol
same,Δ^apoGU,[5]; 52 °C,1.6 kcal/mol
same,Δ^apoGU,[5]; 54 °C,0.9 kcal/mol
same,Δ^apoGU,[5]; 56 °C,0.1 kcal/mol
same,Tm,[5]; [7],57 ± 1 °C
same,ΔHm,[5]; [7],138 ± 1 kcal/mol
same,Tm,[5]; [8],59 ± 1 °C
same,ΔHm,[5]; [8],160 ± 8 kcal/mol
same,Kd,[5]; 46 °C,1200 nM
same,Kd,[5]; 48 °C,1400 nM
same,Kd,[5]; 50 °C,1700 nM
same,Kd,[5]; 52 °C,2000 nM
same,Kd,[5]; 54 °C,2300 nM
same,Kd,[5]; 56 °C,2700 nM
